ChEMBL document CHEMBL1127706, “HIV-inhibitory natural products. 11. Comparative studies of sulfated sterols from marine invertebrates” (J Med Chem, 1994)

What was measured:
[1] = test system: Human immunodeficiency virus 1; assay: Inhibition of HIV-1 mediated cytotoxicity in CEM (human leukemia) cells.; type: functional, organism-based; details: Human immunodeficiency virus 1, CCRF-CEM
Method in brief: (§1)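 CEM-SS cells in RPMI 1640 without phenol red (5% FBS, 2 mM L-glutamine, gentamicin), resuspended at 1×10^5 cells/mL, infected with HIV-1 RF at MOI 0.01-0.05. Sterols dissolved in DMSO, serially diluted in medium (final DMSO ≤1%), top concentration 100 μg/mL. Incubated 6 days at 37 °C, 5% CO2. Cytoprotection read by XTT tetrazolium viability, relative to uninfected untreated controls.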

[2] = test system: Human immunodeficiency virus 2; assay: Inhibition of HIV-2 (CBL20) nediated cytotoxicity in CEM (human leukemia) cells.; details: Human immunodeficiency virus 2, CCRF-CEM
CCRF-CEM [3] = assay: Effective concentration was tested for cytoprotective effect against HIV-1 infection in CEM cells; type: functional, cell-based; details: Homo sapiens; method in brief: as §1
CCRF-CEM [4] = assay: Effective concentration was tested for cytoprotective effect against HIV-2 CBL 20 strain infection in CEM cells; type: functional, cell-based; details: Homo sapiens
Method in brief: (§2)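 HIV-2 strain CBL20 infection of CEM cells at MOI 0.01-0.05. Sterols in DMSO, diluted in complete medium (final DMSO ≤1%), maximum 100 μg/mL. Uninfected CEM-SS controls run for toxicity. XTT viability read after 6 days in culture at 37 °C, 5% CO2. Protection expressed as percent of uninfected, untreated controls.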

CCRF-CEM [5] = assay: Effective concentration for cytoprotective effect against HIV-1 infection in CEM cells; No protection of cells to HIV-induced Killing; type: functional, cell-based, Homo sapiens; method in brief: as §1
CCRF-CEM [6] = assay: Effective concentration for cytoprotective effect against HIV-2 CBL 20 strain infection in CEM cells; No protection of cells to HIV-induced Killing; type: functional, cell-based, Homo sapiens; method in brief: as §2
CCRF-CEM [7] = assay: Effective concentration for cytoprotective effect against HIV-2 infection in CEM cells; No protection of cells to HIV-induced Killing; type: functional, cell-based; details: Homo sapiens
Method in brief: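 Anticytopathicity test against HIV-2 strain ROD in CEM cells at MOI 0.01-0.05. Cells were held in RPMI 1640 with 5% FBS, and sterols were given from DMSO stocks (final DMSO ≤1%), up to 100 μg/mL. Cultures ran 6 days at 37 °C. Protection from viral killing was scored as percent, with host-cell cytotoxicity assessed in parallel.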

CCRF-CEM [8] = assay: Inhibitory concentration for cytoprotective effect against HIV-1 infection in CEM cells.; type: functional, cell-based; details: Homo sapiens; method in brief: as §1

| Compound | EC50 (CCRF-CEM [3]) | EC50 (CCRF-CEM [4]) | IC50 (CCRF-CEM [8]) | IC50 [1] | IC50 [2] | EC50 (CCRF-CEM [5]) | EC50 (CCRF-CEM [6]) | EC50 (CCRF-CEM [7]) |
| --- | --- | --- | --- | --- | --- | --- | --- | --- |
| CC(C)C(CCOS(=O)(=O)[O-])CC[C@@H](C)[C@H]1[C@@H](O)[C@H](O)C2[C@]3(O)C[C@@H](O)[C@@]4(O)C[C@@H](O)CC[C@]4(C)C3CC[C@@]21C.[Na+] (some centres undefined) | – | – | – | > 164 µM | > 164 µM | No protection | No protection | – |
| CC(C)CCC[C@@H](COS(=O)(=O)[O-])[C@H]1CCC2C3CC=C4[C@H](O)[C@H](OS(=O)(=O)[O-])[C@H](O)C[C@]4(C)C3CC[C@@]21C.[Na+].[Na+] (some centres undefined) | – | – | – | – | – | No protection | – | – |
| CC(C)C(C)CC[C@@H](C)[C@H]1CC[C@H]2[C@@H]3C[C@H](OS(=O)(=O)O)C4C[C@H](OS(=O)(=O)O)[C@@H](OS(=O)(=O)O)C[C@]4(C)[C@H]3CC[C@]12C (some centres undefined) | 6 µM | 2 µM | – | 56 µM | 56 µM | – | – | – |
| CCC(C)(C)C(C)CC[C@@H](C)[C@H]1CC[C@H]2[C@@H]3C[C@H](OS(=O)(=O)O)C4C[C@H](OS(=O)(=O)O)[C@@H](OS(=O)(=O)O)C[C@]4(C)[C@H]3CC[C@]12C (some centres undefined) | 3 µM | 7 µM | – | 17 µM | 94 µM | – | – | – |
| COC1([C@@H]2C=C3[C@H](O)C[C@]4(O)C(CC[C@@]5(C)C4[C@@H](OS(=O)(=O)[O-])[C@H](O)[C@@H]5[C@H](C)/C=C/[C@H](CO)C(C)C)[C@@]3(C)CC2)OCC(O)C(O)C1O.[Na+] (some centres undefined) | – | – | – | 64 µM | > 64 µM | No protection | – | – |
| CC(=O)O[C@@H]1C[C@H]2[C@@H]3C[C@H](OP(=O)([O-])OC4OC(CO)C(O)C(O)C4O)C4C[C@@H](OS(=O)(=O)[O-])CC[C@]4(C)[C@H]3CC[C@]2(C)[C@H]1[C@H](C)CCCC(C)C.[Na+].[Na+] (some centres undefined) | – | – | – | > 125 µM | > 125 µM | No protection | – | 13 µM |
| CC(C)C1(CC[C@@H](C)[C@H]2CC[C@@]3(C)C4C[C@H](OS(=O)(=O)O)C5C[C@H](OS(=O)(=O)O)[C@@H](OS(=O)(=O)O)C[C@]5(C)C4=CC[C@]23C)CC1C (some centres undefined) | 13 µM | 8 µM | – | > 128 µM | 51 µM | – | – | – |
| CC(CC[C@@H](C)[C@H]1CC[C@H]2[C@@H]3C[C@H](OS(=O)(=O)O)C4C[C@H](OS(=O)(=O)O)[C@@H](OS(=O)(=O)O)C[C@]4(C)[C@H]3CC[C@]12C)C(C)(C)C (some centres undefined) | 6 µM | 3 µM | – | 41 µM | 41 µM | – | – | – |
| CC(C)[C@H](CC[C@@H](C)[C@H]1C[C@H](OS(=O)(=O)[O-])[C@H]2[C@@H]3[C@H](O)[C@H](O)C4C[C@@H](O)CC[C@]4(C)[C@H]3CC[C@@]21C)OC1OCC(O)C(O)C1O.[Na+] (some centres undefined) | – | – | > 123 µM | – | 69 µM | No protection | No protection | – |
| CC(C)[C@H](CC[C@@H](C)[C@H]1C[C@H](OS(=O)(=O)[O-])[C@H]2[C@@H]3C[C@H](O)C4C[C@@H](O)CC[C@]4(C)[C@H]3CC[C@@]21C)OC1OCC(O)C(O)C1O.[Na+] (some centres undefined) | – | – | – | > 126 µM | > 126 µM | No protection | No protection | – |
| C[C@H](CCC(=O)NC(CO)CS(=O)(=O)O)[C@H]1[C@@H](O)[C@H](O)[C@H]2[C@@H]3C[C@@H](O)[C@@]4(O)C[C@@H](O)CC[C@]4(C)[C@H]3CC[C@]12C (some centres undefined) | – | – | – | > 174 µM | > 174 µM | No protection | No protection | – |

Now from value to molecule, other results behind:

| EC50 (CCRF-CEM [3]) | EC50 (CCRF-CEM [4]) | IC50 (CCRF-CEM [8]) | Compound | IC50 [1] | IC50 [2] | EC50 (CCRF-CEM [5]) | EC50 (CCRF-CEM [6]) | EC50 (CCRF-CEM [7]) |
| --- | --- | --- | --- | --- | --- | --- | --- | --- |
| 122 µM | 107 µM | – | CC(C)CCC[C@@H](COS(=O)(=O)O)[C@H]1CC[C@H]2[C@@H]3CCC4[C@H](O)[C@H](OS(=O)(=O)O)CC[C@]4(C)[C@H]3[C@@H](O)[C@@H](O)[C@]12C (some centres undefined) | > 152 µM | > 152 µM | – | – | – |
| 97 µM | – | – | CC(C)CCC[C@@H](COS(=O)(=O)O)[C@H]1CCC2C3CC=C4C[C@H](O)[C@@H](OS(=O)(=O)O)C[C@]4(C)C3CC[C@@]21C (some centres undefined) | > 161 µM | > 161 µM | – | – | – |
| 48 µM | – | – | CC(C)CC[C@@H](O)[C@@H](C)[C@H]1CC[C@H]2[C@@H]3C[C@H](OS(=O)(=O)O)C4C[C@@H](OS(=O)(=O)O)CC[C@]4(C)[C@H]3CC[C@]12C (some centres undefined) | > 160 µM | – | – | – | – |
| 19 µM | 128 µM | – | CC(C)CC[C@@H](O)[C@@H](C)[C@H]1CCC2C3C[C@H](OS(=O)(=O)O)C4C[C@@H](OS(=O)(=O)O)CC[C@]4(C)C3=CC[C@@]21C (some centres undefined) | > 161 µM | > 161 µM | – | – | – |
| 157 µM | 110 µM | – | CC(C)CCC[C@@H](COS(=O)(=O)O)[C@H]1CC[C@H]2[C@@H]3CCC4[C@H](O)[C@H](OS(=O)(=O)O)CC[C@]4(C)[C@H]3[C@@H](O)C[C@]12C (some centres undefined) | > 313 µM | > 157 µM | – | – | – |
| 241 µM | 80 µM | – | CC(C)CCC[C@@H](COS(=O)(=O)O)[C@H]1CCC2C3CC=C4[C@@H](O)[C@H](OS(=O)(=O)O)CC[C@]4(C)C3CC[C@@]21C (some centres undefined) | > 322 µM | > 161 µM | – | – | – |
| 13 µM | – | – | CC(=O)O[C@H](CCC(C)C)[C@@H](C)[C@H]1CC[C@H]2[C@@H]3C[C@H](OS(=O)(=O)O)C4C[C@@H](OS(=O)(=O)O)CC[C@]4(C)[C@H]3CC[C@]12C (some centres undefined) | > 149 µM | – | – | – | – |
| 164 µM | > 63 µM | – | CC(C)CCC[C@@H](COS(=O)(=O)O)[C@H]1CC[C@H]2[C@@H]3CC[C@H]4C[C@H](OS(=O)(=O)O)CC[C@]4(C)[C@H]3CC[C@]12C | > 312 µM | > 156 µM | – | – | – |
| 97 µM | 161 µM | – | C=C(C)CCC[C@@H](COS(=O)(=O)O)[C@H]1CC[C@H]2[C@@H]3CCC4[C@H](O)[C@H](OS(=O)(=O)O)CC[C@]4(C)[C@H]3CC[C@]12C (some centres undefined) | > 161 µM | > 161 µM | – | – | – |
| 18 µM | 3 µM | – | CC(=O)O[C@H](CCC(C)C)[C@@H](C)[C@H]1CCC2C3C[C@H](OS(=O)(=O)O)C4C[C@@H](OS(=O)(=O)O)CC[C@]4(C)C3=CC[C@@]21C (some centres undefined) | > 150 µM | > 150 µM | – | – | – |
| 86 µM | 39 µM | – | C=C(C)CCC[C@@H](COS(=O)(=O)O)[C@H]1CC[C@H]2[C@@H]3CC[C@]4(O)[C@H](O)[C@H](OS(=O)(=O)O)CC[C@]4(C)[C@H]3CC[C@]12C | > 157 µM | > 157 µM | – | – | – |
